# Assay results of several laboratories.
# ADRB2: Beta-2 adrenergic receptor (ADRB2, Homo sapiens, UniProt P07550)
Compound,target,test,conditions,quantity,value
CN1CCC(=C2c3ccccc3CCc3sccc32)CC1,ADRB2,"ligand displacement, radioligand",,IC50,5.8 µM
COc1ccc(OC)c(C(O)C(C)N)c1 (stereo not drawn),ADRB2,"ligand displacement, radioligand",cell membranes,IC50,12.3 µM
C[C@H](N)Cn1ncc2ccc3c(c21)CCCO3,ADRB2,"cAMP, agonist",,EC50,> 100 µM
CC(N)Cc1c[nH]c2ccc(OCc3cccs3)cc12 (stereo not drawn),ADRB2,"ligand displacement, radioligand",cell membranes,IC50,9.42 µM
NCC(O)c1cc(O)c(O)cc1F (stereo not drawn),"Beta-2 adrenergic receptor (ADRB2, Homo sapiens, UniProt P07550, N293Q)","ligand displacement, radioligand",cell membranes,Ki,3330 µM
CCC1(COCc2ccccc2F)CCC(C)(C)O1 (stereo not drawn),ADRB2,"calcium signal, agonist, fluorescence",,EC50,17 µM
CC(Cc1ccc2c(c1)OCO2)NCC(O)c1ccc(O)c(O)c1 (stereo not drawn),ADRB2,"β-arrestin recruitment, agonist",,EC50,0.00631 µM
NCC(O)c1ccc(O)c(O)c1F (stereo not drawn),"Beta-2 adrenergic receptor (ADRB2, Homo sapiens, UniProt P07550, N293A)","ligand displacement, radioligand",cell membranes,Ki,319 µM
CCOc1ccccc1OCCN[C@H](C)Cc1ccc(OC)c(S(N)(=O)=O)c1,ADRB2,"ligand displacement, radioligand",,IC50,2.2 µM
